ChEMBL document CHEMBL3120138, “Glucocorticoid receptor modulators informed by crystallography lead to a new rationale for receptor selectivity, function, and implications for structure-based design” (J Med Chem, 2014)
Calls of active or inactive are those of the source. The rule behind the calls is not given here.

Columns and labels:
Rattus norvegicus = test: Antiinflammatory activity in Lewis rat collagen-induced arthritis model assessed as reduction of paw diameter AUC at 3 to 30 mg/kg, po administered for 15 days measured during compound dosing; assay type: functional, organism-based
In short: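 Female Lewis rats received collagen injected at the tail base, and disease developed over 14 d. Responding rats (groups of n = 10) were then dosed orally once daily for the next 15 d. Ankle/paw diameter was measured throughout the live phase and summarised as AUC. Hindpaw histology was scored blind from 0 (normal) to 5 (vehicle-level). Statistics used Student's t test vs vehicle, p < 0.01.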

[1] = target: T1, Glucocorticoid receptor (Homo sapiens) (UniProt P04150); test: Transactivation of human glucocorticoid receptor expressed in HEK293 cells at 10 uM after 24 hrs by luciferase reporter gene assay relative to control; assay type: cell-based
T1 sequence (whole entry): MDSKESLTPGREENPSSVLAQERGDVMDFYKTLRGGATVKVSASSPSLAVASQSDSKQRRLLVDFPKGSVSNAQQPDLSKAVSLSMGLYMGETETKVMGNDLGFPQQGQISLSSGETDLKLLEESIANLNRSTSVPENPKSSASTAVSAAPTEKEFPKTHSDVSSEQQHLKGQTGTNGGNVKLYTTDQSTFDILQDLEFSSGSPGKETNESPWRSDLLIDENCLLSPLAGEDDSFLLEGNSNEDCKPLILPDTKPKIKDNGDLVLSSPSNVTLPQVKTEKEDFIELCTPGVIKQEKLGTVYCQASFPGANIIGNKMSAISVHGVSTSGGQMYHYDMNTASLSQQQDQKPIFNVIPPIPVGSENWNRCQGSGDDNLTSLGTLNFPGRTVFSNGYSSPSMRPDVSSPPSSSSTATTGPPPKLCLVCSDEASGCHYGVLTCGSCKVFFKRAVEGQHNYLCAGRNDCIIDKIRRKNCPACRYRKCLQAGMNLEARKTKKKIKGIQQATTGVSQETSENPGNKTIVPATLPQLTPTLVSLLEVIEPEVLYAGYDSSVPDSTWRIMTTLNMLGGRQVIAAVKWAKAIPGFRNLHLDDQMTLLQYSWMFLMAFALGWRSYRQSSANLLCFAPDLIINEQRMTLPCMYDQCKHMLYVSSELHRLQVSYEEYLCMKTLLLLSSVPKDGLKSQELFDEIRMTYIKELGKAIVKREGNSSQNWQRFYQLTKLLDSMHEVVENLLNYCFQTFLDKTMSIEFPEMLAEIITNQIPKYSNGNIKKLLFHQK
In short: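 HEK293 cells were transfected in DMEM with 5% charcoal-stripped FBS, using a CMV-hGR plasmid and a luciferase reporter driven by 2×GRE plus the TK promoter. After overnight incubation, cells were replated and exposed to compound for 24 h, then lysed for luciferase readout.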

[2] = Oral bioavailability in Sprague-Dawley rat at 3 mg/kg; assay type: ADME, organism-based; conditions: in vivo
In short: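 Cannulated male Sprague-Dawley rats, fasted overnight, given a single 3 mpk dose at t = 0. The iv vehicle was 20% microemulsion/80% DI water and the po vehicle CMC/tween in DI water. Plasma was analysed for parent compound by LC/MS-MS, and exposure, half-life, Vd, clearance and bioavailability were calculated.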

Compound: CC/C(=C1\c2ccccc2OCc2cccc(OC)c21)c1cccc(NS(C)(=O)=O)c1
- Activity (Rattus norvegicus): Active
- Efficacy [1]: 53%
- bioavailability [2]: 100%
